Active and inactive are the calls of the source. The rule behind the calls is not given here.
Key:
HEK293 = assay: Inhibition of dexamethasone-induced apoptosis in HEK293 cells assessed as decrease in DNA fragmentation at 1 to 2 uM after 7 hrs by ELISA; assay type: functional, cell-based; conditions: Homo sapiens
Procedure, shortened: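 HEK-293 cells in medium with BrdU labelling solution (10 µM final) were plated at about 0.5 × 10³ cells/well. After 16 h they were washed and re-fed, then given 10^-8 M dexamethasone plus inhibitor for 7 h. Supernatant went to an anti-BrdU ELISA (secondary antibody, TMB), with absorbance at 370 nm. Quintuplicate.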

[1] = biological target: T1, Sphingomyelin phosphodiesterase 2 (Rattus norvegicus, UniProt Q9ET64); assay: Inhibition of nSMase in rat brain microsomal homogenate by micellar 14C-sphingomyelin assay
T1 sequence (Q9ET64 whole entry): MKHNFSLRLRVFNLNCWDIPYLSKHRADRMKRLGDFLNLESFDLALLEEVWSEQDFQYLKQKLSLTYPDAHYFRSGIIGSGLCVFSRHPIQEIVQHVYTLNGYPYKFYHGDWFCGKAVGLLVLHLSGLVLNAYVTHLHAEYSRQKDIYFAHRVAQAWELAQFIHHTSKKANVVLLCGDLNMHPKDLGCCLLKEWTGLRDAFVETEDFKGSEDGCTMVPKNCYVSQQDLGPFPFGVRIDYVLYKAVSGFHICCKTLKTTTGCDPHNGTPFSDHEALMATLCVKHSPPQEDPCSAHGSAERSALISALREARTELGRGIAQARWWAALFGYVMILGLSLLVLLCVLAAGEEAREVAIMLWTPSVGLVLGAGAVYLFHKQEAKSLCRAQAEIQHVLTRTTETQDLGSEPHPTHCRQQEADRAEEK

[2] = Inhibition of aSMase in rat brain microsomal homogenate by fluorescence assay
Rattus norvegicus = organism: Rattus norvegicus; conditions: Brain, Microsomal

Structure (SMILES) | IC50 [1] [µM] | IC50 [2] [µM] | Km (Rattus norvegicus) [µM] | Activity (HEK293)
CCCCCCCCCCCCS(=O)(=O)OC[C@H]1OC(O)[C@H](OP(=O)(O)O)[C@@H](O)[C@@H]1OP(=O)(O)O (some centres not stated) | > 100 | 0.44 | – | Active
O=P(O)(O)OC[C@H]1OC(O)[C@H](OP(=O)(O)O)[C@@H](O)[C@@H]1OP(=O)(O)O (some centres not stated) | – | > 50 | – | –
CCS(=O)(=O)OC[C@H]1OC(O)[C@H](OP(=O)(O)O)[C@@H](O)[C@@H]1OP(=O)(O)O (some centres not stated) | > 100 | 39.6 | – | –
CCCCCCCCS(=O)(=O)OC[C@H]1OC(O)[C@H](OP(=O)(O)O)[C@@H](O)[C@@H]1OP(=O)(O)O (some centres not stated) | > 100 | 2.34 | – | –

Further lines, with some results ahead:

IC50 [1] [µM] | IC50 [2] [µM] | Km (Rattus norvegicus) [µM] | Structure (SMILES) | Activity (HEK293)
> 100 | – | 0.53 | CCCCCC/C=C\C=C/C/C=C\C/C=C\CCCC(=O)OC(COC(=O)CCCCCCCCCCCCCCCCC)COP(=O)(O)O[C@@H]1[C@H](O)[C@H](OP(=O)(O)O)[C@@H](O)[C@H](OP(=O)(O)O)[C@H]1O (some centres not stated) | –
– | > 50 | – | O=P(O)(O)OC[C@H]1OC[C@H](OP(=O)(O)O)C[C@@H]1OP(=O)(O)O | –
> 100 | – | – | CCCCCCS(=O)(=O)OC[C@H]1OC(O)[C@H](OP(=O)(O)O)[C@@H](O)[C@@H]1OP(=O)(O)O (some centres not stated) | –

From ChEMBL document CHEMBL1157720, “Development of carbohydrate-derived inhibitors of acid sphingomyelinase” (Bioorg Med Chem, 2010)
